Experimental data gathered from unrelated publications.
pKi: −log10 of the molar value.
Target: Delta-type opioid receptor (Oprd1, Rattus norvegicus, UniProt P33533)
Setting: cell membranes

`Cc1cc(C)c(C[C@H](NC(=O)[C@@H](CCCNC(=N)N)NC(=O)[C@@H](N)Cc2c(C)cc(O)cc2C)C(=O)N[C@@H](CCCCN)C(N)=O)c(C)c1` has a pKi of 6.48 (ligand displacement, radioligand).
`Cc1cc(O)cc(C)c1C[C@H](N)C(=O)N[C@@H]1CCN(S(C)(=O)=O)c2ccc(CN3CCc4ccccc4C3)cc21` has a Kb of 0.85 nM (GTPγS binding, antagonist).
The pKi of `Cc1cc(O)cc(C)c1C[C@H](N)C(=O)N[C@H](CCCNC(=N)N)C(=O)N[C@@H](Cc1c(C)cccc1C(C)C)C(=O)N[C@@H](CCCCN)C(N)=O` is reported as 7.11 (ligand displacement, radioligand).
The pKi of `Cc1cc(O)cc(C)c1C[C@H](N)C(=O)N1CCc2ccc(Cc3cccc(N)c3)cc2C1` is reported as 8.26 (ligand displacement, radioligand).
For `Cc1cc(O)cc(C)c1C[C@H](C)C(=O)N[C@@H]1C/C=C\CC[C@@H](C(N)=O)NC(=O)[C@H](Cc2ccccc2)NC(=O)[C@H](Cc2ccccc2)NC1=O`, the pKi was 8.12 (ligand displacement, radioligand).
With `Cc1cccc(Cc2ccc3c(c2)CN(C(=O)[C@@H](N)Cc2c(C)cc(O)cc2C)CC3)c1` the pKi was 8.52 (ligand displacement, radioligand).
For `Cc1cc(O)cc(C)c1C[C@H](N)C(=O)N[C@@H]1CCN(C(=O)c2ccccc2)c2ccc(Cc3ccc4ccccc4c3)cc21`, the Kb was 15 nM (GTPγS binding, antagonist).
`Cc1cc(O)cc(C)c1C[C@H](N)C(=O)N1CCc2ccc(Cc3cccc([N+](=O)[O-])c3)cc2C1` gave a pKi of 8.60 (ligand displacement, radioligand).
The pKi of `NC(N)=Nc1ccc2[nH]c3c(c2c1)C[C@@]1(O)[C@H]2Cc4ccc(O)c5c4[C@@]1(CCN2CC1CC1)[C@H]3O5` is reported as 8.54 (ligand displacement, radioligand).
`N=C(N)NCCC[C@H]1NC(=O)[C@H](Cc2ccc(O)cc2)NC(=O)[C@H](CCCCN)NC(=O)[C@H](Cc2ccccc2)NC1=O` gave a pKi of 7.19 (ligand displacement, radioligand).
The pKi of `Cc1cc(O)cc(C)c1C[C@H](C)C(=O)N[C@@H]1CCCCC[C@@H](C(N)=O)NC(=O)[C@H](Cc2ccccc2)NC(=O)[C@H](Cc2ccccc2)NC1=O` is reported as 7.73 (ligand displacement, radioligand).
For `Cc1cc(O)cc(C)c1C[C@H](N)C(=O)N1CCc2ccc(Cc3ccccc3N)cc2C1`, the pKi was 8.05 (ligand displacement, radioligand).
For `Cc1cccc(C)c1C[C@H](NC(=O)[C@@H](CCCNC(=N)N)NC(=O)[C@@H](N)Cc1c(C)cc(O)cc1C)C(=O)N[C@@H](CCCCN)C(N)=O`, the pKi was 6.98 (ligand displacement, radioligand).
